Results as given in ChEMBL document CHEMBL1144887, “Indanylidenes. 1. Design and synthesis of (E)-2-(4,6-difluoro-1-indanylidene)acetamide, a potent, centrally acting muscle relaxant with antiinflammatory and analgesic activity” (J Med Chem, 2003).

What was measured:
Format in all cases: functional
[1] = tested on: Mus musculus; assay: (§1) Percent effect profile muscle relaxation at 100 mg/kg by intraperitoneal administration in mouse using Straub-tail (ST) assay; conditions: ip
How it was run: (§2)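 Mouse morphine-induced Straub tail assay, scoring inhibition of sacro-coccygeus dorsalis contraction. Single ip dose of 100 mg/kg; percent effect reported. Compounds above 50% inhibition were then tested orally.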

[2] = tested on: Rattus norvegicus; assay: Percent inhibition for analgesic activity by trypsin-induced hyperalgesia assay at 20 mg/kg by oral administration in rats.
How it was run: (§3)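 Rat trypsin-induced hyperalgesia (mild analgesia). Percent inhibition at a single oral dose of 20 mg/kg. Each compound tested two or three times; average variation approximately 5%.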

[3] = tested on: Rattus norvegicus; assay: Antiinflammatory activity in cells by Carrageenan pleurisy assay by oral administration at 20 mg/kg.
How it was run: (§4)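 Rat carrageenan pleurisy, 3 h. Single oral dose of 20 mg/kg, with separate read-outs for pleural cell counts and edema as percent inhibition. Each compound tested two or three times; average variation approximately 10%.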

[4] = tested on: Rattus norvegicus; assay: Antiinflammatory activity in edema by Carrageenan pleurisy assay by oral administration at 20 mg/kg.; how it was run: as §4
[5] = tested on: Rattus norvegicus; assay: Effective dose required for analgesic activity by trypsin-induced hyperalgesia assay at 20 mg/kg by oral administration in rats
How it was run: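 Rat trypsin-induced hyperalgesia (mild analgesia) with oral dosing. ED50 reported in mg/kg po. Each compound tested two or three times; average variation approximately 5%.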

[6] = tested on: Mus musculus; assay: as §1; conditions: ip; how it was run: as §2; remark: listed apart in the source
[7] = organism: Mus musculus; assay: Ratio of rotarod to Straub-tail activity, which indicates the dose exhibiting muscle relaxant activity versus that producing sedation.
How it was run: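 Ratio of rotorod ED50 (po) to Straub tail ED50 (po), both measured in mice with oral dosing. Indicates separation between the muscle-relaxant dose and the sedating dose.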

[8] = tested on: Mus musculus; assay: Effective dose required for muscle relaxation by oral administration in mouse using Straub-tail (ST) assay.
How it was run: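 Mouse morphine-induced Straub tail assay, scoring inhibition of sacro-coccygeus dorsalis contraction. Dosed ip or po, generally at a minimum of three doses with N = 6 animals per dose group.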

[9] = tested on: Mus musculus; assay: Sedation caused by oral administration was estimated using rotarod (RR) assay.
How it was run: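 Mouse rotorod test for sedation, oral dosing, generally at a minimum of three doses with N = 6 animals per dose group.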

[10] = tested on: Rattus norvegicus; assay: Percent inhibition for analgesic activity by trypsin-induced hyperalgesia assay at 20 mg/kg by oral administration in rats; how it was run: as §3

NC(=O)/C=C1\CCc2cc(Cl)ccc21
inhibition in vivo at 100 mg/kg [1]: 0%
inhibition in vivo at 20 mg/kg [2]: 42%
inhibition in vivo at 20 mg/kg [3]: 30%
inhibition in vivo at 20 mg/kg [4]: 29%
ED50 [5]: 30 mg/kg

CNC(=O)/C=C1\CCc2cc(Cl)ccc21
inhibition in vivo at 100 mg/kg [6]: 50%
inhibition in vivo at 20 mg/kg [2]: 25%
inhibition in vivo at 20 mg/kg [3]: 40%
inhibition in vivo at 20 mg/kg [4]: 44%

O=C(/C=C1\CCc2cc(F)cc(F)c21)NC1CC1
inhibition in vivo at 100 mg/kg [6]: 100%
Ratio [7]: 1.4
ED50 [8]: 69 mg/kg
inhibition in vivo at 20 mg/kg [2]: 13%
ED50 [9]: 81 mg/kg

NC(=O)CC1CCc2c(F)cc(F)cc21 (configuration not stated)
inhibition in vivo at 100 mg/kg [1]: 50%
inhibition in vivo at 20 mg/kg [10]: 11%

Cc1cccc2c1/C(=C/C(N)=O)CC2
inhibition in vivo at 100 mg/kg [6]: 100%
Ratio [7]: 0.7
ED50 [8]: 82 mg/kg
inhibition in vivo at 20 mg/kg [10]: 12%
ED50 [9]: 56 mg/kg

CCNC(=O)/C=C1\CCc2c(F)cc(F)cc21
inhibition in vivo at 100 mg/kg [6]: 67%
inhibition in vivo at 20 mg/kg [2]: 63%

NC(=O)/C=C1\CCc2c1ccc(F)c2F
inhibition in vivo at 100 mg/kg [6]: 100%
Ratio [7]: 1.1
ED50 [8]: 45 mg/kg
inhibition in vivo at 20 mg/kg [2]: 41%
inhibition in vivo at 20 mg/kg [3]: 77%
ED50 [9]: 50 mg/kg
inhibition in vivo at 20 mg/kg [4]: 82%

O=C(/C=C1\CCc2c(F)cc(F)cc21)NCCO
inhibition in vivo at 100 mg/kg [1]: 83%
ED50 [8]: 100 mg/kg
inhibition in vivo at 20 mg/kg [10]: 27%

O=C(/C=C1\CCc2ccc(F)cc21)NC1CCC1
inhibition in vivo at 100 mg/kg [1]: 100%
ED50 [8]: > 100 mg/kg
inhibition in vivo at 20 mg/kg [3]: 4%
inhibition in vivo at 20 mg/kg [10]: 17%
inhibition in vivo at 20 mg/kg [4]: 0%

O=C(/C=C1\CCc2ccc(F)cc21)NC1CC1
inhibition in vivo at 100 mg/kg [6]: 100%
Ratio [7]: 0.9
ED50 [8]: 66 mg/kg
inhibition in vivo at 20 mg/kg [3]: 5%
ED50 [9]: 62 mg/kg
inhibition in vivo at 20 mg/kg [4]: 7%

CCCNC(=O)/C=C1\CCc2ccc(F)cc21
inhibition in vivo at 100 mg/kg [6]: 100%
ED50 [8]: > 100 mg/kg
inhibition in vivo at 20 mg/kg [2]: 11%
inhibition in vivo at 20 mg/kg [3]: 0%
inhibition in vivo at 20 mg/kg [4]: 36%

O=C(/C=C1\CCc2ccc(F)cc21)NCC1CC1
inhibition in vivo at 100 mg/kg [6]: 50%
inhibition in vivo at 20 mg/kg [3]: 0%
inhibition in vivo at 20 mg/kg [4]: 21%

O=C(/C=C1\CCc2ccc(F)cc21)N1CCCC1
inhibition in vivo at 100 mg/kg [6]: 33%
inhibition in vivo at 20 mg/kg [2]: 10%
inhibition in vivo at 20 mg/kg [3]: 10%
inhibition in vivo at 20 mg/kg [4]: 18%

O=C(/C=C1\CCc2ccc(Br)cc21)NC1CC1
inhibition in vivo at 100 mg/kg [6]: 33%
inhibition in vivo at 20 mg/kg [3]: 29%
inhibition in vivo at 20 mg/kg [4]: 4%

O=C(/C=C1\CCc2ccc(F)cc21)N1CCC1
inhibition in vivo at 100 mg/kg [6]: 33%
inhibition in vivo at 20 mg/kg [2]: 7%
inhibition in vivo at 20 mg/kg [3]: 14%
inhibition in vivo at 20 mg/kg [4]: 0%

CNC(=O)/C=C1\CCc2ccc(Cl)cc21
inhibition in vivo at 100 mg/kg [6]: 16%
inhibition in vivo at 20 mg/kg [2]: 17%
inhibition in vivo at 20 mg/kg [3]: 0%
inhibition in vivo at 20 mg/kg [4]: 25%

CCN(C)C(=O)/C=C1\CCc2c(F)cc(F)cc21
inhibition in vivo at 100 mg/kg [6]: 100%
Ratio [7]: 1.3
ED50 [8]: 56 mg/kg
ED50 [9]: 73 mg/kg

O=C(/C=C1\CCc2cc(Cl)ccc21)NC1CC1
inhibition in vivo at 100 mg/kg [6]: 17%
inhibition in vivo at 20 mg/kg [3]: 34%
inhibition in vivo at 20 mg/kg [4]: 29%

O=C(/C=C1/CCc2ccc(Cl)cc21)NC1CC1
inhibition in vivo at 100 mg/kg [1]: 0%

Cc1cccc2c1CC/C2=C\C(=O)NC1CC1
Ratio [7]: 1.6
inhibition in vivo at 100 mg/kg [1]: 100%
ED50 [8]: 40 mg/kg
inhibition in vivo at 20 mg/kg [3]: 15%
ED50 [9]: 64 mg/kg
inhibition in vivo at 20 mg/kg [4]: 7%

O=C(/C=C1\CCc2cc(F)ccc21)NC1CC1
Ratio [7]: 2.4
inhibition in vivo at 100 mg/kg [1]: 100%
ED50 [8]: 81 mg/kg
ED50 [9]: 193 mg/kg

NC(=O)/C=C1\CCc2ccc(Br)cc21
inhibition in vivo at 100 mg/kg [6]: 100%
ED50 [8]: 96 mg/kg
inhibition in vivo at 20 mg/kg [3]: 38%
inhibition in vivo at 20 mg/kg [4]: 21%

O=C(/C=C1\CCc2c(F)cc(F)cc21)NC1CC1
inhibition in vivo at 100 mg/kg [6]: 100%
Ratio [7]: 1
ED50 [8]: 62 mg/kg
inhibition in vivo at 20 mg/kg [3]: 38%
ED50 [9]: 62 mg/kg
inhibition in vivo at 20 mg/kg [4]: 28%

N#Cc1ccc2c(c1)/C(=C/C(N)=O)CC2
ED50 [1]: 33 mg/kg
inhibition in vivo at 20 mg/kg [2]: 21%
